Data from ChEMBL document CHEMBL3526041, “Absorption, metabolism and excretion of [(14)C]mirabegron (YM178), a potent and selective β(3)-adrenoceptor agonist, after oral administration to healthy male volunteers” (Drug Metab Dispos, 2012).
Blank lines part the entries; values can stand above or below the molecule they belong to.

Legend:
Conditions in all cases: in vivo
[1] = Drug recovery in healthy human urine treated with [14C]mirabegron at 160 mg, po as single dose measured up to 48 hrs; format: ADME, organism-based; design: dosed compound name [14C]Mirabegron
Summary of the method: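 Urine was collected at 0–6, 6–12, 12–24 and 24–48 h after a single oral 160 mg [14C]mirabegron dose in four men, with dichlorvos added. Samples underwent solid-phase extraction and radio-HPLC (C18, 40°C), with eluate fractions counted by scintillation. Each peak, as a percentage of eluted radioactivity, was converted to % of dose without recovery correction; mean ± S.D.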

Plasma [2] = experiment: Drug recovery in healthy human plasma treated with [14C]mirabegron at 160 mg, po as single dose measured at 2 hrs; format: ADME, organism-based; design: dosed compound name [14C]Mirabegron
Summary of the method: (§1)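 Plasma taken at 2, 4, 8 and 12 h from the four subjects was pooled at each time point, with dichlorvos added. Pools underwent solid-phase extraction, then HPLC with fractions counted by low-level liquid scintillation. Each peak is expressed as % of the radioactivity injected onto HPLC.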

Plasma [3] = experiment: Drug recovery in healthy human plasma treated with [14C]mirabegron at 160 mg, po as single dose measured at 4 hrs; format: ADME, organism-based; design: dosed compound name [14C]Mirabegron; summary of the method: as §1
Plasma [4] = experiment: Drug recovery in healthy human plasma treated with [14C]mirabegron at 160 mg, po as single dose measured at 8 hrs; format: ADME, organism-based; design: dosed compound name [14C]Mirabegron; summary of the method: as §1
Plasma [5] = experiment: Drug recovery in healthy human plasma treated with [14C]mirabegron at 160 mg, po as single dose measured at 12 hrs; format: ADME, organism-based; design: dosed compound name [14C]Mirabegron; summary of the method: as §1
Plasma [6] = experiment: Terminal elimination phase half life as total radioactivity in healthy human plasma at 160 mg, po as single dose; format: ADME, organism-based; design: dosed compound name [14C]Mirabegron
Summary of the method: (§2)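 Four healthy men fasted overnight, then took one oral dose of 160 mg mirabegron containing 1.85 MBq [14C]mirabegron, dissolved in 20 mM sodium citrate pH 4.5. Blood was drawn into lithium heparin tubes from 0 to 168 h. Total radioactivity in whole blood and plasma was counted by liquid scintillation. Unchanged drug in plasma was measured by validated LC-MS/MS (1–500 ng/ml). Parameters were derived noncompartmentally; values are mean ± S.D., n=4.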

[7] = Terminal elimination phase half life as total radioactivity in healthy human urine at 160 mg, po as single dose; format: ADME, organism-based; design: dosed compound name [14C]Mirabegron
Summary of the method: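 Same single oral 160 mg [14C]mirabegron solution in four fasted healthy men. Urine was collected over 0–6, 6–12 and 12–24 h, then in 24-h intervals to 408 h. Radioactivity was measured by scintillation counting. Unchanged drug was measured by LC-MS/MS (2–1000 ng/ml). Half-life came from log-linear regression of the terminal phase, and renal clearance was also calculated.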

Blood [8] = experiment: Tmax as total radioactivity in healthy human whole blood at 160 mg, po as single dose; format: ADME, organism-based; design: dosed compound name [14C]Mirabegron; summary of the method: as §2
Blood [9] = experiment: Cmax as total radioactivity in healthy human whole blood at 160 mg, po as single dose; format: ADME, organism-based; design: dose 160 mg, route oral, dosed compound name [14C]Mirabegron; summary of the method: as §2
Blood [10] = experiment: AUC (infinity) as total radioactivity in healthy human whole blood at 160 mg, po as single dose; format: ADME, organism-based; design: dose 160 mg, time infinity, route oral, dosed compound name [14C]Mirabegron; summary of the method: as §2
Blood [11] = experiment: Terminal elimination phase half life as total radioactivity in healthy human whole blood at 160 mg, po as single dose; format: ADME, organism-based; design: dosed compound name [14C]Mirabegron; summary of the method: as §2
[12] = Drug recovery in healthy human urine at 160 mg, po as single dose measured up to 408 hrs; format: ADME, organism-based; design: dosed compound name [14C]Mirabegron
Summary of the method: (§3)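 One oral dose of 160 mg [14C]mirabegron (1.85 MBq) given as a solution to four healthy men. Urine and feces were collected to 408 h; feces were homogenized and combusted. Expired air was trapped in hyamine hydroxide at set times to 96 h. All samples were counted by liquid scintillation. Cumulative excretion is given as % of administered radioactivity, mean ± S.D., n=4.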

[13] = Drug recovery in healthy human feces at 160 mg, po as single dose measured up to 408 hrs; format: ADME, organism-based; design: dosed compound name [14C]Mirabegron; summary of the method: as §3
[14] = Drug recovery in healthy human expired air at 160 mg, po as single dose measured up to 96 hrs; format: ADME, organism-based; design: dosed compound name [14C]Mirabegron; summary of the method: as §3
Homo sapiens [15] = experiment: Total drug recovery in healthy human at 160 mg, po as single dose measured up to 408 hrs; format: ADME, organism-based; design: dosed compound name [14C]Mirabegron; summary of the method: as §3
[16] = Drug recovery in healthy human urine at 160 mg, po as single dose measured up to 96 hrs; format: ADME, organism-based; design: dosed compound name [14C]Mirabegron; summary of the method: as §3
Homo sapiens [17] = experiment: Toxicity in healthy human assessed as changes in clinical lab values at 160 mg, po as single dose; format: organism-based; design: dosed compound name [14C]Mirabegron
Summary of the method: (§4)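 Safety in the four dosed men was followed throughout admission: 12-lead ECGs, vital signs, hematology, biochemistry, urinalysis, and physical examinations after a single oral 160 mg [14C]mirabegron solution.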

Homo sapiens [18] = experiment: Toxicity in healthy human assessed as vital signs at 160 mg, po as single dose; format: organism-based; design: dosed compound name [14C]Mirabegron; summary of the method: as §4
Homo sapiens [19] = experiment: Toxicity in healthy human assessed as ECG parameter at 160 mg, po as single dose; format: organism-based; design: dosed compound name [14C]Mirabegron; summary of the method: as §4
Homo sapiens [20] = experiment: Toxicity in healthy human assessed as changes in physical signs at 160 mg, po as single dose; format: organism-based; design: dosed compound name [14C]Mirabegron; summary of the method: as §4
Plasma [21] = experiment: Tmax as total radioactivity in healthy human plasma at 160 mg, po as single dose; format: ADME, organism-based; design: dosed compound name [14C]Mirabegron; summary of the method: as §2
Plasma [22] = experiment: Cmax as total radioactivity in healthy human plasma at 160 mg, po as single dose; format: ADME, organism-based; design: dose 160 mg, route oral, dosed compound name [14C]Mirabegron; summary of the method: as §2
Plasma [23] = experiment: AUC (infinity) as total radioactivity in healthy human plasma at 160 mg, po as single dose; format: ADME, organism-based; design: dose 160 mg, route oral, time infinity, dosed compound name [14C]Mirabegron; summary of the method: as §2
[24] = Drug recovery in healthy human feces at 160 mg, po as single dose measured up to 96 hrs; format: ADME, organism-based; design: dosed compound name [14C]Mirabegron; summary of the method: as §3
[25] = Drug recovery in healthy human plasma at 160 mg, po as single dose measured at 12 hrs

Compound recovery [1]: 2%
Compound recovery (Plasma [2]): Below limit of detection
Compound recovery (Plasma [3]): Below limit of detection
Compound recovery (Plasma [4]): Below limit of detection
Compound recovery (Plasma [5]): Below limit of detection
SMILES: Nc1ccc(CCNCC(O)c2ccccc2)cc1O[C@@H]1O[C@H](C(=O)O)[C@@H](O)[C@H](O)[C@H]1O (stereo not given in full)

Compound recovery [1]: 2.9%
Compound recovery (Plasma [2]): 3.7%
Compound recovery (Plasma [3]): 4.9%
Compound recovery (Plasma [4]): 9.4%
Compound recovery (Plasma [5]): 13%
SMILES: CC(=O)Nc1ccc(CCNC[C@H](O)c2ccccc2)cc1.Cl

Compound recovery [1]: 0.6%
Compound recovery (Plasma [2]): 6.9%
Compound recovery (Plasma [3]): 5.9%
Compound recovery (Plasma [4]): 3.5%
Compound recovery (Plasma [5]): Below limit of detection
SMILES: Nc1nc(CC(=O)Nc2ccc(CCN(C[C@H](O)c3ccccc3)O[C@@H]3O[C@H](C(=O)O)[C@@H](O)[C@H](O)[C@H]3O)cc2)cs1

beta t1/2 (Plasma [6]): 28.2 h
beta t1/2 [7]: 84.5 h
Tmax (Blood [8]): 2.13 h
Cmax (Blood [9]): 777 ng/mL
AUC (Blood [10]): 13896 ng·h/mL
beta t1/2 (Blood [11]): 30.5 h
Radiolabel recovery [12]: 55%
Radiolabel recovery [13]: 34.2%
Radiolabel recovery [14]: Below limit of detection
Radiolabel recovery (Homo sapiens [15]): 89.2%
Radiolabel recovery [16]: 48.7%
Tmax (Plasma [21]): 2.25 h
Cmax (Plasma [22]): 879 ng/mL
AUC (Plasma [23]): 10443 ng·h/mL
Radiolabel recovery [24]: 29.3%
Radiolabel recovery [25]: metabolite_not_detected
SMILES: Nc1nc(CC(=O)N[14c]2[14cH][14cH][14c](CCNC[C@H](O)c3ccccc3)[14cH][14cH]2)cs1
Activity (Homo sapiens [17]): Non-toxic
Activity (Homo sapiens [18]): Non-toxic
Activity (Homo sapiens [19]): Non-toxic
Activity (Homo sapiens [20]): Non-toxic
